Key:
Assay type in all cases: biochemical
[1] = biological target: HIV-1 RT (Human immunodeficiency virus type 1 group M subtype B, UniProt P04585); test: HIV-1 RT counter screen
In short: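 His-tagged p66/p51 heterodimeric wild-type RT, Ni-NTA purified, used at 10 nM. Reactions ran 37°C for 20 min, were stopped with ice-cold 5% TCA/0.5 mM pyrophosphate, filtered on GF-B and scintillation counted.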

[2] = biological target: T1, HCV NS5BCΔ21 (Hepatitis C virus genotype 1b, UniProt P26663); test: Gel-based incorporation assay; conditions: highest concentration of wedelolactone (lane 5, 100 μM), poly rA/U12, 20 min
In short: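 Stopped with 25 mM EDTA/0.5% SDS, then phenol-chloroform extracted and ethanol precipitated. Products were heated 90°C for 5 min, run on denaturing 6% polyacrylamide/7 M urea gel and imaged by phosphorimager.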

[3] = biological target: Klenow fragment of E. coli DNA polymerase I (Escherichia coli, UniProt P00582); test: Klenow polymerase counter screen; conditions: read-out: IC50 Klenow polymerase counter screen; poly rA/dT18, 10% DMSO
In short: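 Exonuclease-deficient Klenow fragment from E. coli BL-21(DE3), purified by ammonium sulfate fractionation and Biorex-70, used at 10 nM. Ran 37°C for 20 min, TCA/pyrophosphate quench, GF-B filtration, scintillation counting.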

[4] = biological target: T1, HCV NS5BCΔ21; test: NS5B RdRp assay; conditions: NS5B inhibition (IC50 μM), poly rA/U12, 25 μM UTP, 0.5 mM MnCl2, 10% DMSO, 1 h at 30°C
In short: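 NS5BCΔ21 (300–500 ng) and poly rA/U12 (0.5 μM) sat 5 min on ice before NTPs were added. Reactions ran 1 h at 30°C, then TCA quench and GF-B counting. IC50s were read from curves relative to DMSO control, from at least two independent runs.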

[5] = biological target: T1, HCV NS5BCΔ21; test: Determination of Ki and mode of inhibition; conditions: towards template/primer (poly rA/U12 varied), UTP fixed 25 μM
In short: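 Aliquots were taken at defined times, quenched in 5% TCA/0.5 mM pyrophosphate, and counted by GF-B filter binding. Ki and mode came from Dixon and Cornish-Bowden plots. Each run was done at least twice; values average at least triplicates.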

COc1cc(O)c2c(c1)oc(=O)c1c3cc(O)c(O)cc3oc21 [Wedelolactone, 7-methoxy-5,11,12-trihydroxy-coumestan]
IC50 [1]: > 250 µM | extension product formation (gel) [2]: no detectable extension product | IC50 [3]: > 700 µM | IC50 [4]: 36.1 µM | Ki ([5]; Ki competitive): 11.2 µM | Ki uncompetitive [5]: 43 µM
